Test results from ChEMBL document CHEMBL1156107, “Synthesis of new alkylaminooxysterols with potent cell differentiating activities: identification of leads for the treatment of cancer and neurodegenerative diseases” (J Med Chem, 2009).
The source made the active and inactive calls. The calls are words filed in the database; no cut-off is given here.

How the values were obtained:
MCF7 = test: Cytotoxicity against human MCF7 cells up to 20 uM after 72 hrs by trypan blue exclusion assay; type: functional, cell-based
Outline: (§1)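 Tumor lines grown at 37 °C in 5% CO₂, in RPMI 1640 or DMEM with FBS. Cells exposed to compound from 10 nM to 20 μM for 72 h. Cytotoxicity counted by trypan blue exclusion: cells scraped, suspended in 0.25% w/v trypan blue in PBS and counted in a Malassez cell under light microscopy. IC50 is the concentration giving 50% cytotoxicity.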

TS/A = test: Cytotoxicity against mouse TSA cells up to 20 uM after 72 hrs by trypan blue exclusion assay; type: functional, cell-based; outline: as §1
SK-MEL-28 = test: Cytotoxicity against human SK-MEL-28 cells up to 20 uM after 72 hrs by trypan blue exclusion assay; type: functional, cell-based; outline: as §1
B16-F10 = test: Cytotoxicity against mouse B16F10 cells up to 20 uM after 72 hrs by trypan blue exclusion assay; type: functional, cell-based; outline: as §1
A549 = test: Cytotoxicity against human A549 cells up to 20 uM after 72 hrs by trypan blue exclusion assay; type: functional, cell-based; outline: as §1
P19 [1] = test: Cytotoxicity against mouse P19 cells up to 20 uM after 72 hrs by trypan blue exclusion assay; type: functional, cell-based; outline: as §1
SK-N-SH [2] = test: Cytotoxicity against human SK-N-SH cells up to 20 uM after 72 hrs by trypan blue exclusion assay; type: functional, cell-based; outline: as §1
SH-SY5Y [3] = test: Cytotoxicity against human SH-SY5Y cells up to 20 uM after 72 hrs by trypan blue exclusion assay; type: functional, cell-based; outline: as §1
N2a [4] = test: Cytotoxicity against mouse Neuro2a cells up to 20 uM after 72 hrs by trypan blue exclusion assay; type: functional, cell-based; outline: as §1
U-87MG ATCC [5] = test: Cytotoxicity against human U87 cells up to 20 uM after 72 hrs by trypan blue exclusion assay; type: functional, cell-based; outline: as §1
U-937 [6] = test: Cytotoxicity against human U937 cells up to 20 uM after 72 hrs by trypan blue exclusion assay; type: functional, cell-based; outline: as §1
NB-4 = test: Cytotoxicity against human NB4 cells up to 20 uM after 72 hrs by trypan blue exclusion assay; type: functional, cell-based; outline: as §1
KG-1 = test: Cytotoxicity against human KG1 cells up to 20 uM after 72 hrs by trypan blue exclusion assay; type: functional, cell-based; outline: as §1
HCT-8 = test: Cytotoxicity against human HCT8 cells up to 20 uM after 72 hrs by trypan blue exclusion assay; type: functional, cell-based; outline: as §1
SW-620 = test: Cytotoxicity against human SW620 cells up to 20 uM after 72 hrs by trypan blue exclusion assay; type: functional, cell-based; outline: as §1
P19 [7] = test: Induction of neuritogenesis in mouse P19 cells assessed as dendrite expansion at 10 nM after 48 hrs by light microscopy; type: functional, cell-based
Outline: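 P19 embryonal carcinoma cells exposed to 10 nM or solvent vehicle for 48 h; dendrite expansion and cell-contact network assessed by light microscopy.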

P19 [8] = test: Induction of mouse P19 cell differentiation into neuron assessed as stimulation of MAP2A expression at 10 nM after 48 hrs by immunocytochemistry; type: functional, cell-based
Outline: (§2)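 P19 cells seeded at 10 000/well and treated with vehicle or 10 nM compound. Cells fixed in 4% paraformaldehyde, permeabilized with 1% BSA/0.05% saponin and blocked in 3% BSA. Stained with anti-MAP2A (1/100) or anti-β3-tubulin (1/200) for 1 h at room temperature, then TRITC secondary, and viewed by fluorescence microscopy.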

P19 [9] = test: Induction of mouse P19 cell differentiation into neuron assessed as stimulation of beta-3 tubulin expression at 10 nM after 48 hrs by immunocytochemistry; type: functional, cell-based; outline: as §2
P19 [10] = test: Induction of mouse P19 cell differentiation into neuron assessed as stimulation of NMDAR1 expression at 10 nM after 48 hrs by Western blotting; type: functional, cell-based
Outline: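 P19 cells treated with 10 nM compound for 48 h and lysed in Tris pH 7.4 RIPA-type buffer. Proteins run on 7.5% SDS-PAGE and blotted to PVDF. Probed overnight at 4 °C with anti-NMDAR1 (1:1000), with GAPDH as loading control, and detected by enhanced chemiluminescence.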

SK-N-SH [11] = test: Induction of neurite outgrowth in human SK-N-SH cells at 100 nM after 48 hrs by crystal violet staining; type: functional, cell-based
SH-SY5Y [12] = test: Induction of neurite outgrowth in human SH-SY5Y cells at 100 nM after 48 hrs by crystal violet staining; type: functional, cell-based
Outline: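 Cells exposed to 100 nM compound for 48 h on poly-D-lysine-coated inserts with a 3 μm pore membrane. Neurites crossing the membrane were methanol-fixed and stained, cell bodies were removed, and the dye was extracted and read at 562 nm.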

N2a [13] = test: Induction of neurite outgrowth in mouse Neuro2a cells at 100 nM after 48 hrs by crystal violet staining; type: functional, cell-based
U-87MG ATCC [14] = test: Induction of neurite outgrowth in human U87 cells at 100 nM after 48 hrs by crystal violet staining; type: functional, cell-based
P19 [15] = test: Induction of neurite outgrowth in mouse P19 cells at 100 nM after 48 hrs by crystal violet staining; type: functional, cell-based
Mus musculus = species: Mus musculus; test: Neuroprotective activity in mouse motoneuron assessed as cell proliferation at 10 nM treated for 3 days measured on day 2 to 6 post-treatment by cell counting method; type: functional; conditions: in the assay text read “cell survival” for “cell proliferation”
Outline: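 Purified mouse motoneurons; solvent vehicle, 100 ng/mL BDNF or 10 nM test agent added immediately after seeding; cells counted at days 2, 3, 4 and 6; surviving motoneurons expressed as percentage.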

U-937 [16] = test: Induction of dendrite out growth in IL-4/GMCSF-stimulated human U937 cells assessed as dendrite length at 100 nM after 48 hrs by light microscopy; type: functional
Outline: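 U937 cells at 1.1 × 10⁶ cells/mL were primed with 10 ng/mL PMA for 48 h in RPMI with 10% heat-inactivated serum. Adherent cells were then given 100 ng/mL IL-4 plus 100 ng/mL GM-CSF or 100 nM compound for 48 h. Dendrite length scored by light microscopy, from none to over 100 μm with a contact network.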

U-937 [17] = test: Cytotoxicity against human U937 cells after 3 days by trypan blue exclusion assay; type: functional, cell-based; conditions: u-937
Outline: (§3)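 U937 and P19 cells treated with compound. Cell death scored by trypan blue exclusion, with cells scraped, suspended in 0.25% w/v trypan blue in PBS and counted in a Malassez cell. IC50 is the concentration giving 50% cytotoxicity.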

P19 [18] = test: Induction of dendrite out growth in IL-4/GMCSF-stimulated mouse P19 cells assessed as dendrite length at 100 nM after 48 hrs by light microscopy; type: functional
P19 [19] = test: Cytotoxicity against mouse P19 cells after 3 days by trypan blue exclusion assay; type: functional, cell-based; conditions: p19; outline: as §3
U-937 [20] = test: Cytotoxicity against human U937 cells up to 20 uM after 3 days by trypan blue exclusion assay; type: functional, cell-based; outline: as §3
P19 [21] = test: Cytotoxicity against mouse P19 cells up to 20 uM after 3 days by trypan blue exclusion assay; type: functional, cell-based; outline: as §3
SK-N-SH [22] = test: Induction of neurite outgrowth in human SK-N-SH cells at 40 to 60 uM after 48 hrs by crystal violet staining; type: functional, cell-based
SH-SY5Y [23] = test: Induction of neurite outgrowth in human SH-SY5Y cells at 40 to 60 uM after 48 hrs by crystal violet staining; type: functional, cell-based
N2a [24] = test: Induction of neurite outgrowth in mouse Neuro2a cells at 40 to 60 uM after 48 hrs by crystal violet staining; type: functional, cell-based
U-87MG ATCC [25] = test: Induction of neurite outgrowth in human U87 cells at 40 to 60 uM after 48 hrs by crystal violet staining; type: functional, cell-based
P19 [26] = test: Induction of neurite outgrowth in mouse P19 cells at 40 to 60 uM after 48 hrs by crystal violet staining; type: functional, cell-based
SK-N-SH [27] = test: Induction of neurite outgrowth in human SK-N-SH cells at 2 to 5 uM after 48 hrs by crystal violet staining; type: functional, cell-based
SH-SY5Y [28] = test: Induction of neurite outgrowth in human SH-SY5Y cells at 2 to 5 uM after 48 hrs by crystal violet staining; type: functional, cell-based
N2a [29] = test: Induction of neurite outgrowth in mouse Neuro2a cells at 2 to 5 uM after 48 hrs by crystal violet staining; type: functional, cell-based
U-87MG ATCC [30] = test: Induction of neurite outgrowth in human U87 cells at 2 to 5 uM after 48 hrs by crystal violet staining; type: functional, cell-based
P19 [31] = test: Induction of neurite outgrowth in mouse P19 cells at 2 to 5 uM after 48 hrs by crystal violet staining; type: functional, cell-based

In the case of CC(C)CCC[C@@H](C)[C@H]1CC[C@H]2C3=C[C@@H](NCCCNCCCCN)[C@@]4(O)C[C@@H](O)CC[C@]4(C)[C@H]3CC[C@]12C [DENDROGENIN B], the Activity (MCF7) is reported as “inactive”, the Activity (TS/A) is reported as “inactive” and the Activity (SK-MEL-28) is reported as “inactive”. For the same compound, the Activity (B16-F10) was “inactive”, the Activity (A549) was “inactive” and the Activity (P19 [1]) was “inactive”. For the same compound, the Activity (SK-N-SH [2]) was “inactive”, the Activity (SH-SY5Y [3]) was “inactive” and the Activity (N2a [4]) was “inactive”. For the same compound, the Activity (U-87MG ATCC [5]) was “inactive”, the Activity (U-937 [6]) was “inactive” and the Activity (NB-4) was “inactive”. The Activity (KG-1) was “inactive”, the Activity (HCT-8) was “inactive” and the Activity (SW-620) was “inactive”. For the same compound, the Activity (P19 [7]) was “Active”, the Activity (P19 [8]) was “Active” and the Activity (P19 [9]) was “Active”. The Activity (P19 [10]) was “Active”, the Activity (SK-N-SH [11]) was “Active” and the Activity (SH-SY5Y [12]) was “Active”. For the same compound, the Activity (N2a [13]) was “Active”, the Activity (U-87MG ATCC [14]) was “Active” and the Activity (P19 [15]) was “Active”. For the same compound, the Activity (Mus musculus) was “Active”, the Activity (U-937 [16]) was under 5 um and the IC50 (U-937 [17]) was “Not Active”. For the same compound, the Activity (P19 [18]) was over 100 um, the IC50 (P19 [19]) was “Not Active” and the Activity (U-937 [20]) was “inactive”. For the same compound, the Activity (P19 [21]) was “inactive”.
In the case of CC/C=C\C/C=C\C/C=C\C/C=C\C/C=C\C/C=C\CCC(=O)O, the Activity (SK-N-SH [22]) is reported as “Active”, the Activity (SH-SY5Y [23]) is reported as “Active” and the Activity (N2a [24]) is reported as “Active”. For the same compound, the Activity (U-87MG ATCC [25]) was “Active” and the Activity (P19 [26]) was “Active”.
For CC1=C(/C=C/C(C)=C/C=C/C(C)=C/C(=O)O)C(C)(C)CCC1 [TRETINOIN], the Activity (SK-N-SH [27]) was “Active”, the Activity (SH-SY5Y [28]) was “Active” and the Activity (N2a [29]) was “Active”. For the same compound, the Activity (U-87MG ATCC [30]) was “Active”, the Activity (P19 [31]) was “Active” and the Activity (U-937 [16]) was “inactive”. For the same compound, the IC50 (U-937 [17]) was “Not Active”, the Activity (P19 [18]) was “inactive” and the IC50 (P19 [19]) was “Not Active”.
